Results taken from ChEMBL document CHEMBL4706647, “Development and optimization of halogenated vinyl sulfones as Nrf2 activators for the treatment of Parkinson's disease” (Eur J Med Chem, 2021).
The source made the active and inactive calls. The calls are words filed in the database; no cut-off is given here.

Key:
[1] = Stability in human microsomes assessed as parent compound remaining after 30 mins; assay type: ADME, Microsome; conditions: read-out: Stabilty
[2] = Cytotoxicity against mouse BV-2 cells assessed cell viability at 0.3 uM measured after 6 hrs by Ez-cytox reagent based assay relative to control; conditions: read-out: Activity
Outline: (§1)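 BV-2 cells (1.0 × 10⁴/well) grown 24 h at 37 °C, 5% CO2, then treated 6 h at […]. Viability expressed as percent of control.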

[3] = Cytotoxicity against mouse BV-2 cells assessed cell viability at 10 uM measured after 6 hrs by Ez-cytox reagent based assay relative to control; conditions: read-out: Activity
[4] = Cytotoxicity against mouse BV-2 cells assessed cell viability at 1 uM measured after 6 hrs by Ez-cytox reagent based assay relative to control; conditions: read-out: Activity; outline: as §1
[5] = Cytotoxicity against mouse BV-2 cells assessed cell viability at 3 uM measured after 6 hrs by Ez-cytox reagent based assay relative to control; conditions: read-out: Activity; outline: as §1
[6] = target: CYP2D6 (Homo sapiens, UniProt P10635); assay: Inhibition of CYP2D6 (unknown origin) assessed as residual activity; assay type: ADME
[7] = target: T1, CYP1A2 (Homo sapiens, UniProt P05177); assay: Inhibition of CYP1A2 (unknown origin) assessed as residual activity; assay type: ADME
T1 sequence (P05177 whole entry): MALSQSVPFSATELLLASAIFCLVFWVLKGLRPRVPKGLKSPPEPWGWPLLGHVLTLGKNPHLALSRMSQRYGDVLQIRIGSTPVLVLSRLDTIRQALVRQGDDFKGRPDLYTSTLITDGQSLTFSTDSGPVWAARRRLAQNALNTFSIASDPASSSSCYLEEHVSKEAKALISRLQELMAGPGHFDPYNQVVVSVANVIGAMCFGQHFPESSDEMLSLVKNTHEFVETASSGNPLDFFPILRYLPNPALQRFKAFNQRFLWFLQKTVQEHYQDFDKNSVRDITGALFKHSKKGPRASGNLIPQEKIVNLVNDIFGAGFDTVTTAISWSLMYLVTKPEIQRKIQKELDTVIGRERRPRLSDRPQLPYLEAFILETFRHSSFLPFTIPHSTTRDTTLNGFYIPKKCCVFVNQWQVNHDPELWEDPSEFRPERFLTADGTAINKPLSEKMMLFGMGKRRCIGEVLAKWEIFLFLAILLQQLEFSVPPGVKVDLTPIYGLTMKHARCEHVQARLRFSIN

[8] = Stability in human plasma assessed as parent compound remaining after 30 mins by LC-MS/MS analysis; assay type: ADME, cell-free; conditions: read-out: Stabilty
[9] = target: Voltage-gated inwardly rectifying potassium channel KCNH2 (Homo sapiens, UniProt Q12809); assay: Inhibition of fluorescence tracer red binding to human ERG measured after 4 hrs by fluorescence polarization assay
[10] = target: T2, Nuclear factor erythroid 2-related factor 2 (Mus musculus) (UniProt Q60795); assay: Activation of Nrf2 in mouse BV-2 cells assessed as increase in nuclear Nrf2 levels after 6 hrs by Western blot analysis; assay type: cell-based; conditions: filed as activator, dose 0.02-10 µM
T2 sequence (whole entry): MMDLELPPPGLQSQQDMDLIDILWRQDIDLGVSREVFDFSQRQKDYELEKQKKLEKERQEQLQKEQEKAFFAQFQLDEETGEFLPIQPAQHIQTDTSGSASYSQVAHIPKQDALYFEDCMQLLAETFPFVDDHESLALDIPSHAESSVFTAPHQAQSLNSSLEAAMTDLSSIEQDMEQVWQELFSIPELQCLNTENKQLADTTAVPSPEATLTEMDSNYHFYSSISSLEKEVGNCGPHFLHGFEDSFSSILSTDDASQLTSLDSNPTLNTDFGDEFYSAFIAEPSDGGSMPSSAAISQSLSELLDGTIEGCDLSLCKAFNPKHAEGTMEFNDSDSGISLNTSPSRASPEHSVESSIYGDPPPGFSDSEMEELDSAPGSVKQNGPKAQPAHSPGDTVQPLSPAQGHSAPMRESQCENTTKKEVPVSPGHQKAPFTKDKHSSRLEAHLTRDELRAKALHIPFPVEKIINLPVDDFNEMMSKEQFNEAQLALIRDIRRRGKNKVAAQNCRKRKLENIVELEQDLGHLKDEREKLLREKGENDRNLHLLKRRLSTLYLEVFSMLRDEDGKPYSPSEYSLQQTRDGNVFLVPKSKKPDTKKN

[11] = target: T2, Nuclear factor erythroid 2-related factor 2 (Mus musculus); assay: Activation of Nrf2 in mouse BV-2 cells assessed as increase in nuclear Nrf2 levels at 0.5 uM after 6 hrs by Western blot analysis relative to control; assay type: cell-based; conditions: filed as activator
[12] = target: T2, Nuclear factor erythroid 2-related factor 2 (Mus musculus); assay: Activation of Nrf2 in mouse BV-2 cells assessed as increase in nuclear Nrf2 levels at 10 uM after 6 hrs by Western blot analysis relative to control; assay type: cell-based; conditions: filed as activator
[13] = target: T2, Nuclear factor erythroid 2-related factor 2 (Mus musculus); assay: Activation of Nrf2 in mouse BV-2 cells assessed as increase in Sod1 mRNA expression after 6 hrs by RT-qPCR analysis; assay type: cell-based; conditions: filed as activator, dose 0.03-1 µM
Outline: (§2)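 BV-2 cells exposed to a range of concentrations for 6 h. Ho1, Gclc, Gclm and Sod1 mRNA quantified by RT-qPCR and expressed relative to vehicle-treated control. Mean ± SEM, n = 3; Student's t-test.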

[14] = target: T2, Nuclear factor erythroid 2-related factor 2 (Mus musculus); assay: Activation of Nrf2 in mouse BV-2 cells assessed as increase in HO1 mRNA expression at 1 uM after 6 hrs by RT-qPCR analysis relative to control; assay type: cell-based; conditions: filed as activator; outline: as §2
[15] = target: T2, Nuclear factor erythroid 2-related factor 2 (Mus musculus); assay: Activation of Nrf2 in mouse BV-2 cells assessed as increase in Gclc mRNA expression at 1 uM after 6 hrs by RT-qPCR analysis relative to control; assay type: cell-based; conditions: filed as activator; outline: as §2
[16] = target: T2, Nuclear factor erythroid 2-related factor 2 (Mus musculus); assay: Activation of Nrf2 in mouse BV-2 cells assessed as increase in Sod1 mRNA expression at 1 uM after 6 hrs by RT-qPCR analysis relative to control; assay type: cell-based; conditions: filed as activator; outline: as §2
[17] = target: T2, Nuclear factor erythroid 2-related factor 2 (Mus musculus); assay: Activation of Nrf2 in mouse BV-2 cells assessed as increase in HO1 expression at 10 uM after 6 hrs by Western blot analysis relative to control; assay type: cell-based; conditions: filed as activator
Outline: (§3)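 BV-2 microglia grown in RPMI-1640 with 10% FBS, penicillin-streptomycin and 2 mM L-glutamine at 37 °C, 5% CO2. Cells exposed to a range of concentrations for 6 h, then HO-1, GCLC, GCLM and SOD1 protein measured by Western blot. Band intensity normalized to β-actin and given as fold of vehicle control. Mean ± SEM, n = 3, three separate experiments.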

[18] = target: T2, Nuclear factor erythroid 2-related factor 2 (Mus musculus); assay: Activation of Nrf2 in mouse BV-2 cells assessed as increase in SOD1 expression at 10 uM after 6 hrs by Western blot analysis relative to control; assay type: cell-based; conditions: filed as activator; outline: as §3
[19] = target: T2, Nuclear factor erythroid 2-related factor 2 (Mus musculus); assay: Activation of Nrf2 in mouse BV-2 cells assessed as increase in HO1 expression after 6 hrs by Western blot analysis; assay type: cell-based; conditions: filed as activator, dose 0.02-10 µM; outline: as §3
[20] = system: Mus musculus; assay: Neuroprotective activity in MPTP-induced C57BL/6 mouse model of Parkinson's disease assessed as ability to pull and climb to the top of the hanger at 30 mg/kg, po pretreated for 1 day followed by MPTP challenge and subsequent compound dosing for 2 days measured 6 days post MPTP challenge by coat-hanger test; assay type: functional, organism-based; conditions: time 7.0 day
Outline: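 Male C57BL/6 mice, 10 weeks old, 23–26 g, n = 10 per group. Dosed 30 mg/kg p.o. for 3 consecutive days in 10% N-methyl-2-pyrrolidone/20% Tween-80 in water. On day 2, MPTP-HCl 20 mg/kg i.p. given four times at 2 h intervals. Coat-hanger (scored 1–5, test done twice) and vertical grid tests run 6 days after MPTP. Brains taken next day for anti-TH immunohistochemistry (1:1000, DAB).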

Sequence of CYP2D6 (P10635 whole entry): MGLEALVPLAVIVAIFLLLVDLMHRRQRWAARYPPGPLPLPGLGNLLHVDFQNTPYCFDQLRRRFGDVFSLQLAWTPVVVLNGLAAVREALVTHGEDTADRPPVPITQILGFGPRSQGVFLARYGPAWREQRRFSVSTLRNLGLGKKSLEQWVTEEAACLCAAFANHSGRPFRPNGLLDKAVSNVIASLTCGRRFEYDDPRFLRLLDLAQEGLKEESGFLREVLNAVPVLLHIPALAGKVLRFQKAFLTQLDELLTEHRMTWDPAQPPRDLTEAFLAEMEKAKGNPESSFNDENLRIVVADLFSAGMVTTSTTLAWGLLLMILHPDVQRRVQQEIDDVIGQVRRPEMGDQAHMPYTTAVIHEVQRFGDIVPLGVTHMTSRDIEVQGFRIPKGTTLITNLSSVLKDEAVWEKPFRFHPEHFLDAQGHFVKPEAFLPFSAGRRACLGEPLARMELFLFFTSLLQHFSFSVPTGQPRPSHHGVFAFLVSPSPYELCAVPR
Sequence of Voltage-gated inwardly rectifying potassium channel KCNH2 (Q12809 whole entry): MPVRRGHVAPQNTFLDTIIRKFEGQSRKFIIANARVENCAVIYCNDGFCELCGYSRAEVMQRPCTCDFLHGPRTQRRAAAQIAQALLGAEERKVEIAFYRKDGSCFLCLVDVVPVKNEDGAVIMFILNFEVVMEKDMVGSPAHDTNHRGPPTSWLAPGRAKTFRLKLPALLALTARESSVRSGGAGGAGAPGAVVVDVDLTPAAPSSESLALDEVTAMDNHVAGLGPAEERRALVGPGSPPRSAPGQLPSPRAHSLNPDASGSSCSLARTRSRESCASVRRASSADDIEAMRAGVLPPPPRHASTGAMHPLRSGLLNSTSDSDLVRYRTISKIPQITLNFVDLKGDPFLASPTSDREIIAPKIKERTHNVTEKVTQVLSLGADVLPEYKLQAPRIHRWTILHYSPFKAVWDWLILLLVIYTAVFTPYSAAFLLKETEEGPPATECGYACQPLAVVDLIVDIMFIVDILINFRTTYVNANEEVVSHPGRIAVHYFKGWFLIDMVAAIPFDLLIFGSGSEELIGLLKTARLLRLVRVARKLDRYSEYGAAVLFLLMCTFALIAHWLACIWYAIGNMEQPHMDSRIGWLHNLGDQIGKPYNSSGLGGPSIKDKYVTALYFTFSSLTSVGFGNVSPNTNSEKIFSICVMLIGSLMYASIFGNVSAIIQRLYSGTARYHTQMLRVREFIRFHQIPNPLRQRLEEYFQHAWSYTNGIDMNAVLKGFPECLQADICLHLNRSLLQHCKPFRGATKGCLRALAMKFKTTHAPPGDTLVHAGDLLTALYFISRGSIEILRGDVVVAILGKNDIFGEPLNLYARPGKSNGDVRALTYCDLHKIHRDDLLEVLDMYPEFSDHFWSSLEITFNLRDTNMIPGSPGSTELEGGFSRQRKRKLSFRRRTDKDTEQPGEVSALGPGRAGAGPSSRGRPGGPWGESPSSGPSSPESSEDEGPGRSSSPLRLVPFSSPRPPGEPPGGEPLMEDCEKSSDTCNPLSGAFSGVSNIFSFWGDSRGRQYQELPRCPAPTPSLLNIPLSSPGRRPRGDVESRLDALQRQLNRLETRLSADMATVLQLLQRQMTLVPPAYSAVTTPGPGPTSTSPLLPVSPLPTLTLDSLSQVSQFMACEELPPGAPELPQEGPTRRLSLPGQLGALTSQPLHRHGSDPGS

Molecule O=S(=O)(/C=C/c1ncccc1Cl)c1ccccc1Cl has a remaining at 0.5 h [1] of 66%, a viability at 6 h, 0.3 µM [2] of 100% and a viability at 6 h, 10 µM [3] of 100%. It also gave a viability at 6 h, 1 µM [4] of 98.9%, a viability at 6 h, 3 µM [5] of 92.4% and an activity [6] of 88%. It also gave an activity [7] of 88.4%, a remaining at 0.5 h [8] of 97% and an IC50 [9] of 110 µM. The Activity [10] was “Dose-dependent effect”, the fold change (FC) [11] was 11 and the fold change (FC) [12] was 22.6. The Activity [13] was “Dose-dependent effect”, the fold change (FC) [14] was 6 and the fold change (FC) [15] was 2.6. For the same molecule, the fold change (FC) [16] was 2.5, the fold change (FC) [17] was 17.6 and the fold change (FC) [18] was 6.6. For the same molecule, the Activity [19] was “Dose-dependent effect” and the Activity [20] was “Active”.
